An excerpt weighted towards active compounds, which were near 2.5% of everything screened.
SENP8 block-1: inhibitors of human SENP8 protease. Q96LD8. purified SENP8, Z-RLRGG-aminoluciferin cleavage, luminescence. inhibition, % at 10 µM. hit rate 1.2% among 330,000; in the data active = inhibition above about 50%
Target sequence (Q96LD8 whole entry, looked up): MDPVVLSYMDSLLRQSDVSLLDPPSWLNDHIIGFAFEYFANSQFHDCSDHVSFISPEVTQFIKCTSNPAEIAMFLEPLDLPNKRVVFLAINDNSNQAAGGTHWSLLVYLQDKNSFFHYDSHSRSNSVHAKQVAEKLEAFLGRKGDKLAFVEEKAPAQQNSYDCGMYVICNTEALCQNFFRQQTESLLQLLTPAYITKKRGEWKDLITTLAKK
SENP6 inh: inhibitors of human SENP6 protease. inhibition, % at 10 µM. AID 2599. Q9GZR1. Recombinant SENP6 catalytic domain, aminoluciferin luminescence. hit rate 1.8% among 330,000;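 active = inhibition above about 50% at the single tested dose, limit read from the data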
SENP8 block-2: inhibitors of human SENP8 protease; Q96LD8; recombinant SENP8, Nedd8 substrate fluorescence; inhibition, % at 20 µM; hit rate 0.64% among 360,000; AID 602440; in the data active = inhibition mostly above about 40%, no sharp cut-off; inactive = mostly below about 27%
SENP1 FRET inh: blocks the human SENP1 SUMO protease catalytic domain | Q9P0U3 | recombinant SENP1 catalytic domain, CyPet-SUMO1-YPet FRET cleavage | inhibition, % at 10 µM | hit rate 0.21% among 360,000;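 active = inhibition at least 30% at 10 µM, raw YFP signal under a set limit, fluorescence ratio 0.5 to 1.5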
Target sequence (Q9P0U3 419-644 limits assumed): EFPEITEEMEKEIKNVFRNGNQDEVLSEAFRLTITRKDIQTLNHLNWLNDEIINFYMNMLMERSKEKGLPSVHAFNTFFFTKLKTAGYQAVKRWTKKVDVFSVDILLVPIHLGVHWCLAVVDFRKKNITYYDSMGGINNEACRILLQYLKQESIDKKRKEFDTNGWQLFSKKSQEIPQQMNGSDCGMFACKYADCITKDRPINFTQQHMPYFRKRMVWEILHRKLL
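Assay system – human recombinant His6-tagged SENP1 catalytic domain enzyme · Input – SENP1 enzyme, 20 pM final · Buffer or medium – Tris pH 8 buffer plus EDTA, NaCl, BME, BSA, NP40, catalase · Schedule – 50 min reaction at room temperature · Technique – FRET read of cyan and yellow fluorescence · Control set – no-enzyme wells low, DMSO-plus-enzyme wells high control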
SENP7 inh: SENP7 protease inhibition. Q9BQF6. recombinant SENP7, Z-RLRGG-aminoluciferin luminescence, 40 min. inhibition, % at 5 µM. hit rate 1.5% among 330,000. AID 434973;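 active = inhibition above about 50% at the single test dose, limit read from the data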
SENP8 conf-1: human SENP8 inhibition, confirmed | inhibition, % at 12.5 µM | Recombinant SENP8, Z-RLRGG-aminoluciferin luminescence, 60 min | shares compounds with SENP7 inh | hit rate 40% among 6,200;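 active = mean inhibition across replicates above about 50%, limit read from the data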
SENP6 conf: human SENP6 inhibition, confirmed; AID 488915; shares compounds with SENP7 inh; recombinant SENP6, Z-RLRGG-aminoluciferin luminescence; hit rate 58% among 6,200; inhibition, % at 12.5 µM
SENP7 confirm: human SENP7 inhibition, confirmed. shares compounds with SENP7 inh. recombinant SENP7, Z-RLRGG-aminoluciferin luminescence, 40 min. inhibition, % at 12.5 µM. hit rate 69% among 6,200
Casp3 select: caspase-3 inhibition (SENP selectivity assay); hit rate 60% among 6,200; inhibition, % at 12.5 µM; purified caspase-3, Z-DEVD-aminoluciferin luminescence, 60 min; shares compounds with SENP7 inh;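 active = mean inhibition above about 50%, limit read from the data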
Target sequence (P42574 28-227 limits assumed): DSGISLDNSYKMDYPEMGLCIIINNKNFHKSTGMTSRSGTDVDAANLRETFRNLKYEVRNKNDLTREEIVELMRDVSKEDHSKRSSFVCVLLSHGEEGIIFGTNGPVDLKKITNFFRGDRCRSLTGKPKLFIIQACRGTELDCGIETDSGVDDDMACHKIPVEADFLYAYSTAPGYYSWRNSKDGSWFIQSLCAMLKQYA
Luc interf: counter-screen for SENP inhibitors: luminescence interference | shares compounds with SENP7 inh | hit rate 39% among 6,200 | inhibition, % at 12.5 µM | Pre-incubated SENP8/Z-RLRGG-aminoluciferin, luciferase luminescence interference;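 active = mean inhibition above about 50% when retested at one dose, limit read from the data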
SENP8 conf-2: SENP8 (human) inhibition, single concentration confirmation; shares compounds with SENP8 block-2; purified SENP8, Nedd8-AMC/pro-Nedd8 cleavage fluorescence, 30 min; inhibition, % at 25 µM; hit rate 15% among 1,400; in the data active = inhibition mostly above about 39%, no sharp cut-off; inactive = mostly below about 34%
SENP1 conf: SENP1 (human) inhibition, single concentration confirmation. recombinant SENP1, CyPet-SUMO1-YPet FRET cleavage. shares compounds with SENP1 FRET inh. hit rate 34% among 520. AID 651678. inhibition, % at 10 µM; in the data active = inhibition mostly above about 35%, no sharp cut-off; inactive = mostly below about 32%
SENP1 kinetic: SENP1 (human) inhibition, kinetic confirmation; shares compounds with SENP1 FRET inh; recombinant SENP1, CyPet-SUMO1-YPet FRET kinetic cleavage; inhibition, % at 10 µM; hit rate 26% among 520; in the data active = inhibition mostly above about 32%, no sharp cut-off; inactive = mostly below about 29%
A number is an active result.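 Rule for the calls, unless noted: active = mean inhibition above about 50% in the one-dose retest (limit read from the data); inactive = the rest.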

How did CCCCCSc1cc(OC)c(CCN(C)C)cc1OC do in these assays?
SENP8 block-1: inactive; SENP6 inh: 53.0; SENP8 block-2: inactive; SENP1 FRET inh: inactive; SENP7 inh: inactive; SENP8 conf-1: inactive; SENP6 conf: inactive; SENP7 confirm: inactive; Casp3 select: inactive; Luc interf: inactive

Results for Cc1cc(C(=O)CS(=O)(=O)c2ccccc2)cc(C)c1OC(=O)N(C)C ?
SENP8 block-1: inactive; SENP6 inh: 54.0; SENP8 block-2: inactive; SENP1 FRET inh: inactive; SENP7 inh: inactive; SENP8 conf-1: inactive; SENP6 conf: inactive; SENP7 confirm: 77.9; Casp3 select: 79.2; Luc interf: inactive

Results for O=C1NC(=O)C(Cc2ccccc2)(Cc2ccccc2)C(=O)N1 ?
SENP8 block-2: inactive; SENP1 FRET inh: inactive

What do the screens show for `O=C(NC1(C(F)(F)F)Oc2ccc(Cl)cc2O1)N1CCC2(CC1)OCCO2` (stereo not drawn)?
SENP8 block-1: inactive; SENP6 inh: inactive; SENP8 block-2: 40.3; SENP1 FRET inh: inactive; SENP7 inh: inactive; SENP8 conf-2: inactive

Results for COCCCn1c(N)c(C(=O)NCc2ccco2)c2nc3ccccc3nc21 ?
SENP8 block-1: 90.5; SENP6 inh: 92.8; SENP7 inh: 87.0; SENP8 conf-1: inactive; SENP6 conf: inactive; SENP7 confirm: inactive; Casp3 select: inactive; Luc interf: inactive

How did C=CCN1Cc2ccccc2-n2nncc2C1 do in these assays?
SENP8 block-2: inactive; SENP1 FRET inh: inactive

What do the screens show for `COCCCn1c(N)c(C(=O)Nc2sc3c(c2C(=O)OC)CCCC3)c2nc3ccccc3nc21`?
SENP8 block-1: 88.8; SENP6 inh: 91.4; SENP8 block-2: inactive; SENP1 FRET inh: inactive; SENP7 inh: 71.2; SENP8 conf-1: inactive; SENP6 conf: inactive; SENP7 confirm: inactive; Casp3 select: inactive; Luc interf: inactive

What do the screens show for `CC1=NN(c2ccccc2)C(=O)C1/C=C1/C(=O)NC(=O)N(c2cc(C)cc(C)c2)C1=O` (stereo not drawn)?
SENP8 block-1: inactive; SENP6 inh: inactive; SENP8 block-2: inactive; SENP1 FRET inh: inactive; SENP7 inh: inactive

What do the screens show for `COc1ccc(N=Nc2c(O)[nH]c(=S)[nH]c2=O)cc1`?
SENP8 block-1: 65.6; SENP6 inh: 76.0; SENP8 block-2: inactive; SENP1 FRET inh: 47.8; SENP7 inh: 66.3; SENP8 conf-1: inactive; SENP6 conf: 79.4; SENP7 confirm: 51.2; Casp3 select: 77.6; Luc interf: inactive; SENP1 conf: 43.3; SENP1 kinetic: inactive

What do the screens show for `CC1C(=O)CC2(C(C)C)CC12` (stereo not drawn)?
SENP8 block-2: inactive; SENP1 FRET inh: inactive

Results for CC(=O)c1ccc2c(c1)OCO2 ?
SENP8 block-1: inactive; SENP6 inh: inactive; SENP8 block-2: 44.0; SENP1 FRET inh: inactive; SENP7 inh: inactive; SENP8 conf-2: inactive

How did Cc1ccc(S(=O)(=O)CC(=O)c2cc(C)c(OC(=O)N(C)C)c(C)c2)cc1 do in these assays?
SENP8 block-1: inactive; SENP6 inh: inactive; SENP8 block-2: inactive; SENP1 FRET inh: inactive; SENP7 inh: inactive

How did O=C(c1ccc(Cl)cc1)C1CCCN(Cc2ccc3ncccc3c2)C1 (stereo not drawn) do in these assays?
SENP8 block-1: inactive; SENP6 inh: inactive; SENP8 block-2: inactive; SENP1 FRET inh: inactive; SENP7 inh: inactive

How did CCC(C)NC(=O)c1c(N)n(CCCOC)c2nc3ccccc3nc12 (stereo not drawn) do in these assays?
SENP8 block-1: 92.0; SENP6 inh: 86.4; SENP8 block-2: inactive; SENP1 FRET inh: inactive; SENP7 inh: 89.8; SENP8 conf-1: inactive; SENP6 conf: 83.0; SENP7 confirm: 74.3; Casp3 select: inactive; Luc interf: inactive

What do the screens show for `O=c1[nH]c(=S)[nH]c(O)c1N=Nc1ccc2c(c1)OCCO2`?
SENP8 block-1: 87.0; SENP6 inh: 91.5; SENP8 block-2: 41.8; SENP1 FRET inh: 36.3; SENP7 inh: 92.1; SENP8 conf-1: inactive; SENP6 conf: inactive; SENP7 confirm: 55.0; Casp3 select: 64.2; Luc interf: inactive; SENP8 conf-2: inactive

How did O=c1[nH]c(=S)n(-c2ccc(Br)cc2)c(O)c1C=Nc1ccc(N2CCOCC2)cc1 do in these assays?
SENP8 block-1: inactive; SENP6 inh: inactive; SENP8 block-2: inactive; SENP1 FRET inh: inactive; SENP7 inh: inactive

What do the screens show for `CCN1CCN(S(=O)(=O)c2ccc(Cl)nc2)CC1`?
SENP8 block-1: inactive; SENP6 inh: inactive; SENP8 block-2: 43.5; SENP1 FRET inh: inactive; SENP7 inh: inactive; SENP8 conf-2: inactive

What do the screens show for `O=C1NC(=O)C(Nc2ccccc2)C(=O)N1`?
SENP8 block-2: 63.9; SENP1 FRET inh: inactive; SENP8 conf-2: 46.1

How did CCN1CCN(C(=O)COc2ccc(S(=O)(=O)N3CCOCC3)cc2Cl)CC1 do in these assays?
SENP8 block-1: inactive; SENP6 inh: inactive; SENP8 block-2: inactive; SENP1 FRET inh: inactive; SENP7 inh: inactive

How did CN1CCN(c2ccc(N)c(N3CCN(C)CC3)c2)CC1 do in these assays?
SENP8 block-1: inactive; SENP6 inh: inactive; SENP8 block-2: 51.4; SENP1 FRET inh: inactive; SENP7 inh: inactive; SENP8 conf-2: inactive

Results for COC[C@]12CN(C)C3C4[C@H](OC)[C@H]1C3([C@@H](OC)C[C@H]2O)[C@@H]1C[C@@]2(O)[C@H](OC(=O)c3ccccc3)[C@@H]1[C@]4(OC(C)=O)[C@@H](O)[C@@H]2OC ?
SENP8 block-1: inactive; SENP6 inh: inactive; SENP8 block-2: inactive; SENP1 FRET inh: inactive; SENP7 inh: inactive

Results for O=c1[nH]c(=S)[nH]c(O)c1N=Nc1cc2c(cc1[N+](=O)[O-])OCO2 ?
SENP8 block-1: inactive; SENP6 inh: inactive; SENP8 block-2: 41.9; SENP1 FRET inh: inactive; SENP7 inh: inactive; SENP8 conf-2: inactive

What do the screens show for `CCCCCSc1cc(O)c(C(CNC)C(C)C)cc1OC` (stereo not drawn)?
SENP8 block-1: inactive; SENP6 inh: inactive; SENP8 block-2: inactive; SENP1 FRET inh: inactive; SENP7 inh: inactive
